≈ marks a conversion by molar mass, not a printed value. Where two headings read alike, the source gives them in different places.
Tests used:
[1] = Part 1: plasma PK of rilzabrutinib after single oral 400 mg tablet; format: in vivo, human
[2] = Part 1: plasma PK of [14C]‐rilzabrutinib after i.v. microtracer dose; format: in vivo; conditions: male, human, iv, 100 ug
[3] = Part 1: absolute oral bioavailability; format: in vivo; conditions: male, human, plasma, 400 mg
Procedure, shortened: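 Healthy subjects (n = 8) fasted overnight 10 h, then took a 400 mg oral tablet with 240 mL water. At 120 min, ~100 μg [14C]-labelled microtracer (~1 μCi) was given as an ~2-min i.v. push. K2 EDTA plasma was analysed by acetonitrile precipitation and LC-MS/MS (0.100–100 ng/mL). Noncompartmental AUC used linear-up/log-down. F was the GLSM oral/i.v. ratio with 90% CI, from a model with formulation fixed and subject random.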

[4] = format: in vivo, human
[5] = Part 2: total radioactivity PK in plasma and whole blood; format: in vivo, human; conditions: part 2, plasma total radioactivity
[6] = format: in vivo, human; remark: listed apart in the source
[7] = Part 2: urinary excretion of unchanged rilzabrutinib; format: in vivo, human
Safety and tolerability = format: in vivo, human
pH‐dependent solubility = format: physicochemical
gut flora = assay: Gut flora metabolism in vitro; format: in vitro ADME; conditions: in vitro studies (unpublished data)
[8] = previous bioavailability study; ref PRN1008‐006, unpublished data; cited from earlier work
BTK = conditions: within 4 h of dosing, multiple dosing; cited from earlier work
[9] = male, human, plasma, po, 400 mg
[10] = part 1, oral 400 mg tablet (test), mixed‐effect model
[11] = part 1, single oral 400 mg tablet, dose normalized, geometric mean (CV)
[12] = bile collection subjects, through the last collection interval
[13] = non‐bile collection subjects, through the last collection interval

In the case of `CC(C)(/C=C(\C#N)C(=O)N1CCC[C@@H](n2nc(-c3ccc(Oc4ccccc4)cc3F)c3c(N)ncnc32)C1)N1CCN(C2COC2)CC1` [rilzabrutinib], the “Delay in T max for tablet formulation as compared to liquid formulation” value ([1]; 400 mg tablet (part 1) versus 300 mg solution (part 2)) is reported as 1 h, the AUC(0-inf) [1, 9] is reported as 336 ng·h/mL and the AUC(0-t) [1, 9] is reported as 334 ng·h/mL. For the same compound, the Cmax [1, 9] was 108 ng/mL, the Tmax [1, 9] was 2.03 h and the “DN AUC0–inf, GLSM” value [1, 10] was 0.839 ng·h/mL/mg. For the same compound, the “DN AUC0–last, GLSM” value [1, 10] was 0.835 ng·h/mL/mg, the “DN AUC0–inf” value [1, 11] was 0.839 (62.2) [n = 8] h ng/mL/mg and the “DN AUC0–last” value [1, 11] was 0.835 (62.7) [n = 8] h ng/mL/mg. The Vd [2] was 149 L, the clearance [2] was 968 mL/min and the bioavailability [3] was under 5%. The half-life ([4]; male, human, plasma, po, 300 mg) was 2.45 h, the CL/F ([4]; part 2, single oral 300 mg solution, geometric mean (CV)) was 904 L/h and the Circulating metabolite identified [5] was “thiocyanate”. The “Administered radioactivity recovered in the first 192 h postdose” value ([6]; bile collection subjects) was 87.1%, the “Administered radioactivity recovered in bile, average” value ([6]; bile collection subjects, 3-8 h postdose) was 6.29% and the “Administered radioactivity recovered in feces, average” value [6, 12] was 72.7%. The “Administered radioactivity recovered in urine, average” value [6, 12] was 5.42%, the “Administered radioactivity recovered within the first 168 h of dosing” value ([6]; non‐bile collection subjects) was 92.1% and the “Administered radioactivity recovered in feces, mean” value [6, 13] was 87.0%. For the same compound, the “Administered radioactivity recovered in urine, mean” value [6, 13] was 5.25%, the CL renal ([7]; male, human, urine and plasma, po, 300 mg) was 4.05 mL/min and the “f eu (percentage of dose excreted in urine as unchanged drug)” value ([7]; unchanged rilzabrutinib in urine, 0–312 h, 300 mg oral, geometric mean (CV)) was 3.02%. For the same compound, the “Clinical laboratory evaluations, vital signs, 12‐lead electrocardiogram, physical examinations” value (Safety and tolerability; both parts of the study) was “no clinically significant findings”, the Tolerability (Safety and tolerability; both parts of the study, healthy male subjects) was “well‐tolerated” and the “Deaths, serious adverse events, or TEAEs leading to discontinuation” value (Safety and tolerability; either part of the study) was “No deaths, serious adverse events, or treatment emergent adverse events (TEAEs) leading to discontinuation”. For the same compound, the “Severity of TEAEs” value (Safety and tolerability; entire study, except for one moderate TEAE (viral infection) not treatment related) was “mild”, the “Total number of TEAEs” value (Safety and tolerability; part 1) was “three” and the “Total number of TEAEs” value (Safety and tolerability; part 2) was 13. The “Subjects who reported TEAEs” value (Safety and tolerability; part 2, six of 10 subjects) was 60%, the solubility (pH‐dependent solubility) was 40 µg/mL (≈ 60.1 µM) and the solubility (pH‐dependent solubility; aqueous buffer) was over 120000 µg/mL. The Gut flora metabolism (gut flora) was “high gut flora metabolism”, the “PK exposure after 300 mg oral solution and 400 mg tablet formulation” value [8] was “comparable” and the BTK occupancy (BTK) was “greater than 90%”.
